{"source": "ChEMBL document CHEMBL1255247", "about": "“Induction of L1 and L2 beta-lactamases of Stenotrophomonas maltophilia” (2008)", "key": {"[1]": {"tested_on": "Stenotrophomonas maltophilia", "assay": "Antibacterial activity against Stenotrophomonas maltophilia isolate KJ by Etest", "assay_type": "functional"}, "[2]": {"tested_on": "Stenotrophomonas maltophilia", "assay": "Antibacterial activity against Stenotrophomonas maltophilia isolate KJ deficient in L1 beta lactamase gene by Etest", "assay_type": "functional"}, "[3]": {"tested_on": "Stenotrophomonas maltophilia", "assay": "Antibacterial activity against Stenotrophomonas maltophilia isolate KJ deficient in L2 beta lactamase gene by Etest", "assay_type": "functional"}, "[4]": {"tested_on": "Stenotrophomonas maltophilia", "assay": "Antibacterial activity against Stenotrophomonas maltophilia isolate KJ deficient in L1 beta lactamase gene at 50 ug/ml", "assay_type": "functional, organism-based"}, "[5]": {"tested_on": "Stenotrophomonas maltophilia", "assay": "Antibacterial activity against Stenotrophomonas maltophilia isolate KJ deficient in L2 beta lactamase gene at 50 ug/ml", "assay_type": "functional, organism-based"}, "[6]": {"tested_on": "Stenotrophomonas maltophilia", "assay": "Ratio of induction of xylE gene expression in Stenotrophomonas maltophilia isolate KJ deficient in L1 beta lactamase gene to induction of xylE gene expression in Stenotrophomonas maltophilia isolate KJ deficient in L2 beta lactamase gene assessed as catechol 2,3-dioxygenase activity at 50 ug/ml", "assay_type": "functional"}, "[7]": {"tested_on": "Stenotrophomonas maltophilia", "assay": "Antibacterial activity against Stenotrophomonas maltophilia isolate KJ deficient in L2 beta lactamase gene at 8 ug/ml", "assay_type": "functional, organism-based"}, "[8]": {"tested_on": "Stenotrophomonas maltophilia", "assay": "Ratio of induction of xylE gene expression in Stenotrophomonas maltophilia isolate KJ deficient in L1 beta lactamase gene to induction of xylE gene expression in Stenotrophomonas maltophilia isolate KJ deficient in L2 beta lactamase gene assessed as catechol 2,3-dioxygenase activity at 8 ug/ml", "assay_type": "functional", "summary_of_the_method": "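xylE reporter (C23O) assay in L1- or L2-knockout mutants of strain KJ. Overnight cultures diluted to OD450 0.15 and grown 0.5 h at 37°C, then exposed to β-lactam inducer, by default for 2.5 h. C23O activity measured in intact cells with OD450 recorded. Specific activity is nmol substrate converted/min per A450 unit. At least three repeats.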"}, "[9]": {"tested_on": "Stenotrophomonas maltophilia", "assay": "Antibacterial activity against Stenotrophomonas maltophilia isolate KJ deficient in L1 beta lactamase gene at 16 ug/ml", "assay_type": "functional, organism-based"}, "[10]": {"tested_on": "Stenotrophomonas maltophilia", "assay": "Ratio of induction of xylE gene expression in Stenotrophomonas maltophilia isolate KJ deficient in L1 beta lactamase gene to induction of xylE gene expression in Stenotrophomonas maltophilia isolate KJ deficient in L2 beta lactamase gene assessed as catechol 2,3-dioxygenase activity at 16 ug/ml", "assay_type": "functional"}, "[11]": {"tested_on": "Stenotrophomonas maltophilia", "assay": "Induction of xylE gene expression in Stenotrophomonas maltophilia isolate KJ deficient in L1 beta lactamase gene assessed maximum catechol 2,3-dioxygenase activity at 50 ug/ml after 3 hrs", "assay_type": "functional, organism-based", "summary_of_the_method": "(§1)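 xylE (catechol 2,3-dioxygenase) reporter induction in the L1 or L2 knockout of strain KJ. Overnight cultures were diluted to OD450 0.15 and grown 0.5 h at 37°C, then exposed to β-lactam inducer (default 50 μg/ml, 2.5 h). C23O activity was read in intact cells with OD450. 1 U = 1 nmol substrate/min; specific activity is U per A450 unit. Each experiment was run ≥3 times.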"}, "[12]": {"tested_on": "Stenotrophomonas maltophilia", "assay": "Induction of xylE gene expression in Stenotrophomonas maltophilia isolate KJ deficient in L2 beta lactamase gene assessed maximum catechol 2,3-dioxygenase activity at 50 ug/ml after 2.5 hrs", "assay_type": "functional, organism-based", "summary_of_the_method": "as §1"}, "[13]": {"tested_on": "Stenotrophomonas maltophilia", "assay": "Induction of xylE gene expression in Stenotrophomonas maltophilia isolate KJ deficient in L1 beta lactamase gene assessed maximum catechol 2,3-dioxygenase activity at 1 ug/ml", "assay_type": "functional, organism-based", "summary_of_the_method": "as §1"}, "[14]": {"tested_on": "Stenotrophomonas maltophilia", "assay": "Induction of xylE gene expression in Stenotrophomonas maltophilia isolate KJ deficient in L2 beta lactamase gene assessed maximum catechol 2,3-dioxygenase activity at 1 ug/ml", "assay_type": "functional, organism-based", "summary_of_the_method": "as §1"}}, "note": "Calls of active or inactive are those of the source. The rule behind the calls is not given here.", "data": [{"smiles": "CC1(C)S[C@@H]2[C@H](NC(=O)[C@H](N)c3ccccc3)C(=O)N2[C@H]1C(=O)O", "note": "[AMPICILLIN]", "values": [{"measurement": "MIC", "setting": "[1]", "result": "> 2050", "unit": "µg/mL"}, {"measurement": "MIC", "setting": "[2]", "result": "> 2050", "unit": "µg/mL"}, {"measurement": "MIC", "setting": "[3]", "result": "> 2050", "unit": "µg/mL"}, {"measurement": "Activity", "setting": "[4]", "result": "inactive"}, {"measurement": "Activity", "setting": "[5]", "result": "inactive"}, {"measurement": "Ratio", "setting": "[6]", "result": 0.9}]}, {"smiles": "C[C@H]1[C@H](NC(=O)/C(=N\\OC(C)(C)C(=O)O)c2csc(N)n2)C(=O)N1S(=O)(=O)O", "note": "[AZTREONAM]", "values": [{"measurement": "MIC", "setting": "[1]", "result": "> 2050", "unit": "µg/mL"}, {"measurement": "MIC", "setting": "[2]", "result": "> 2050", "unit": "µg/mL"}, {"measurement": "Activity", "setting": "[7]", "result": "Active"}, {"measurement": "Ratio", "setting": "[8]", "result": 7.9}]}, {"smiles": "CC1(C)S[C@@H]2[C@H](NC(=O)C(C(=O)O)c3ccccc3)C(=O)N2[C@H]1C(=O)O", "note": "(some centres undefined) [CARBENICILLIN]", "values": [{"measurement": "MIC", "setting": "[1]", "result": 1020, "unit": "µg/mL"}, {"measurement": "MIC", "setting": "[2]", "result": 1020, "unit": "µg/mL"}, {"measurement": "MIC", "setting": "[3]", "result": 64, "unit": "µg/mL"}, {"measurement": "Activity", "setting": "[4]", "result": "inactive"}, {"measurement": "Activity", "setting": "[5]", "result": "inactive"}, {"measurement": "Ratio", "setting": "[6]", "result": 3.4}]}, {"smiles": "CO/N=C(\\C(=O)N[C@@H]1C(=O)N2C(C(=O)[O-])=C(C[N+]3(C)CCCC3)CS[C@H]12)c1csc(N)n1", "note": "[CEFEPIME]", "values": [{"measurement": "MIC", "setting": "[1]", "result": 64, "unit": "µg/mL"}, {"measurement": "MIC", "setting": "[2]", "result": 64, "unit": "µg/mL"}, {"measurement": "MIC", "setting": "[3]", "result": 4, "unit": "µg/mL"}]}, {"smiles": "CCN1CCN(C(=O)N[C@@H](C(=O)N[C@@H]2C(=O)N3C(C(=O)O)=C(CSc4nnnn4C)CS[C@H]23)c2ccc(O)cc2)C(=O)C1=O", "note": "[CEFOPERAZONE]", "values": [{"measurement": "MIC", "setting": "[1]", "result": 128, "unit": "µg/mL"}, {"measurement": "MIC", "setting": "[2]", "result": 32, "unit": "µg/mL"}, {"measurement": "MIC", "setting": "[3]", "result": 64, "unit": "µg/mL"}, {"measurement": "Activity", "setting": "[9]", "result": "Active"}, {"measurement": "Ratio", "setting": "[10]", "result": 1.4}]}, {"smiles": "CO/N=C(\\C(=O)N[C@@H]1C(=O)N2C(C(=O)O)=C(COC(C)=O)CS[C@H]12)c1csc(N)n1", "note": "[CEFOTAXIME]", "values": [{"measurement": "MIC", "setting": "[1]", "result": 256, "unit": "µg/mL"}, {"measurement": "MIC", "setting": "[2]", "result": 128, "unit": "µg/mL"}, {"measurement": "MIC", "setting": "[3]", "result": 128, "unit": "µg/mL"}, {"measurement": "Activity", "setting": "[4]", "result": "inactive"}, {"measurement": "Activity", "setting": "[5]", "result": "inactive"}, {"measurement": "Ratio", "setting": "[6]", "result": 3.2}]}, {"smiles": "CO[C@@]1(NC(=O)Cc2cccs2)C(=O)N2C(C(=O)O)=C(COC(N)=O)CS[C@@H]21", "note": "[CEFOXITIN]", "values": [{"measurement": "MIC", "setting": "[1]", "result": 1020, "unit": "µg/mL"}, {"measurement": "MIC", "setting": "[2]", "result": 128, "unit": "µg/mL"}, {"measurement": "MIC", "setting": "[3]", "result": 1020, "unit": "µg/mL"}, {"measurement": "Activity", "setting": "[4]", "result": "inactive"}, {"measurement": "Activity", "setting": "[5]", "result": "inactive"}, {"measurement": "Ratio", "setting": "[6]", "result": 0.2}]}, {"smiles": "CO/N=C(\\C(=O)N[C@@H]1C(=O)N2C(C(=O)O)=C(CSc3nc(=O)c(O)nn3C)CS[C@H]12)c1csc(N)n1", "note": "[CEFTRIAXONE]", "values": [{"measurement": "MIC", "setting": "[1]", "result": 256, "unit": "µg/mL"}, {"measurement": "MIC", "setting": "[2]", "result": 128, "unit": "µg/mL"}, {"measurement": "MIC", "setting": "[3]", "result": 128, "unit": "µg/mL"}, {"measurement": "Activity", "setting": "[4]", "result": "inactive"}, {"measurement": "Activity", "setting": "[5]", "result": "inactive"}, {"measurement": "Ratio", "setting": "[6]", "result": 5.5}]}, {"smiles": "CO/N=C(\\C(=O)N[C@@H]1C(=O)N2C(C(=O)O)=C(COC(N)=O)CS[C@H]12)c1ccco1", "note": "[CEFUROXIME]", "values": [{"measurement": "MIC", "setting": "[1]", "result": 2050, "unit": "µg/mL"}, {"measurement": "MIC", "setting": "[2]", "result": 1020, "unit": "µg/mL"}, {"measurement": "MIC", "setting": "[3]", "result": 1020, "unit": "µg/mL"}, {"measurement": "Activity", "setting": "[11]", "result": "Active"}, {"measurement": "Activity", "setting": "[12]", "result": "Active"}, {"measurement": "Activity", "setting": "[13]", "result": "Active"}, {"measurement": "Activity", "setting": "[14]", "result": "Active"}, {"measurement": "Activity", "setting": "[4]", "result": "inactive"}, {"measurement": "Activity", "setting": "[5]", "result": "inactive"}, {"measurement": "Ratio", "setting": "[6]", "result": 2.4}]}, {"smiles": "C[C@@H](O)[C@H]1C(=O)N2C(C(=O)O)=C(SCCNC=N)C[C@H]12", "note": "[IMIPENEM ANHYDROUS]", "values": [{"measurement": "MIC", "setting": "[1]", "result": "> 32", "unit": "µg/mL"}, {"measurement": "MIC", "setting": "[2]", "result": 8, "unit": "µg/mL"}, {"measurement": "MIC", "setting": "[3]", "result": "> 32", "unit": "µg/mL"}]}, {"smiles": "C[C@@H](O)[C@H]1C(=O)N2C(C(=O)O)=C(S[C@@H]3CN[C@H](C(=O)N(C)C)C3)[C@H](C)[C@H]12", "note": "[MEROPENEM]", "values": [{"measurement": "MIC", "setting": "[1]", "result": "> 32", "unit": "µg/mL"}, {"measurement": "MIC", "setting": "[2]", "result": 0.5, "unit": "µg/mL"}, {"measurement": "MIC", "setting": "[3]", "result": "> 32", "unit": "µg/mL"}]}, {"smiles": "CCN1CCN(C(=O)N[C@@H](C(=O)N[C@@H]2C(=O)N3[C@@H]2SC(C)(C)[C@@H]3C(=O)O)c2ccccc2)C(=O)C1=O", "note": "[PIPERACILLIN]", "values": [{"measurement": "MIC", "setting": "[1]", "result": 1020, "unit": "µg/mL"}, {"measurement": "MIC", "setting": "[2]", "result": 256, "unit": "µg/mL"}, {"measurement": "MIC", "setting": "[3]", "result": 512, "unit": "µg/mL"}, {"measurement": "Activity", "setting": "[4]", "result": "inactive"}, {"measurement": "Activity", "setting": "[5]", "result": "inactive"}, {"measurement": "Ratio", "setting": "[6]", "result": 1.7}]}]}
